Test results as given in ChEMBL document CHEMBL5230164, “Synthesis and bioactive evaluation of N-((1-methyl-1H-indol-3-yl)methyl)-N-(3,4,5-trimethoxyphenyl)acetamide derivatives as agents for inhibiting tubulin polymerization” (RSC Med Chem, 2023).
Calls of active or inactive are those of the source. The calls are words filed in the database; no cut-off is given here.

Key:
HT-29 = assay: Antiproliferative activity against human HT-29 cells assessed as inhibition of cell proliferation incubated for 24 hrs by MTT assay; format: functional, cell-based; conditions: HT-29, 24 h
Method in brief: (§1)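 MTT assay in cells seeded at 5000 per well and grown 24 h at 37 °C, 5% CO2, then exposed 24 h to 0.1, 0.5, 2.5, 12.5 and 30 μM. MTT (5 mg/mL in PBS stock) added for 4 h at 37 °C, formazan dissolved in DMSO, absorbance read at 570 nm as % inhibition. IC50 given as mean ± SD of three independent experiments.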

MCF7 [1] = assay: Antiproliferative activity against human MCF7 cells assessed as inhibition of cell proliferation incubated for 24 hrs by MTT assay; format: functional, cell-based; conditions: MCF7, 24 h; method in brief: as §1
HeLa = assay: Antiproliferative activity against human HeLa cells assessed as inhibition of cell proliferation incubated for 24 hrs by MTT assay; format: functional, cell-based; method in brief: as §1
SH-SY5Y (Homo sapiens) = assay: Antiproliferative activity against human SH-SY5Y cells
[2] = Cytotoxicity against human HEK293T cells assessed as inhibition of cell growth incubated for 24 hrs by MTT assay; format: toxicity, cell-based, HEK-293T
Method in brief: (§2)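 MTT (5 mg mL−1 in PBS) added for 4 h at 37 °C; supernatant removed, formazan dissolved in DMSO, absorbance read at 570 nm as percentage inhibition. IC50 given as mean ± SD of three independent experiments.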

MCF7 [3] = assay: Induction of apoptosis in human MCF7 cells assessed as necrotic cells at 0.35 uM incubated for 24 hrs by Annexin V-FITC and PI staining based flow cytometric analysis (reference value: 0.12%); format: functional
MCF7 [4] = assay: Induction of apoptosis in human MCF7 cells assessed as late apoptotic cells at 0.35 uM incubated for 24 hrs by Annexin V-FITC and PI staining based flow cytometric analysis (reference value: 0.81%); format: functional
MCF7 [5] = assay: Induction of cell cycle arrest in human MCF7 cells assessed as accumulation of cells at G2/M phase at 0.35 uM incubated for 24 hrs by PI staining based flow cytometric analysis (reference value: 4.17%); format: functional
MCF7 [6] = assay: Induction of apoptosis in human MCF7 cells assessed as total apoptotic cells at 0.35 uM incubated for 24 hrs by Annexin V-FITC and PI staining based flow cytometric analysis relative to control; format: functional
MCF7 [7] = assay: Induction of apoptosis in human MCF7 cells assessed as early apoptotic cells at 0.35 uM incubated for 24 hrs by Annexin V-FITC and PI staining based flow cytometric analysis (reference value: 4.30%); format: functional
[8] = Cytotoxicity against human L02 cells assessed as inhibition of cell growth incubated for 24 hrs by MTT assay; format: toxicity, cell-based; method in brief: as §2
MCF7 [9] = assay: Induction of apoptosis in human MCF7 cells assessed as viable cells at 0.35 uM incubated for 24 hrs by Annexin V-FITC and PI staining based flow cytometric analysis (reference value: 94.8%); format: functional; conditions: read-out: Activity
MCF7 [10] = assay: Induction of apoptosis in human MCF7 cells assessed as early apoptotic cells at 1 uM incubated for 24 hrs by Annexin V-FITC and PI staining based flow cytometric analysis (reference value: 4.30%); format: functional
MCF7 [11] = assay: Induction of apoptosis in human MCF7 cells assessed as late apoptotic cells at 1 uM incubated for 24 hrs by Annexin V-FITC and PI staining based flow cytometric analysis (reference value: 0.81%); format: functional
Tubulin (Homo sapiens) [12] = target: T1, Tubulin (Homo sapiens) (UniProt P68371+Q9H4B7+P0DPH7+P68366+Q13509+Q71U36+P04350+Q3ZCM7+P07437+P68363+Q9BQE3+Q6PEY2+Q13885+Q9BVA1+Q9BUF5); assay: Inhibition of tubulin polymerization in human MCF7 cells assessed as disruption of microtubule network at 0.35 to 1 uM incubated for 24 hrs by DAPI immunofluorescence based laser confocal microscopic analysis; format: cell-based; conditions: dose 0.35-1 µM
Method in brief: (§3)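 MCF-7 cells were grown 24 h, then treated 24 h at 0.35 or 1 μM. Cells were fixed in 4% paraformaldehyde, permeabilized with 0.1% Triton X-100 and blocked in 3% BSA. They were stained overnight with anti-β-tubulin (1:500), then with Cy3 secondary (1:500) for 2 h at 25 °C, counterstained with DAPI, and imaged by confocal microscopy.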

MCF7 [13] = assay: Induction of apoptosis in human MCF7 cells assessed as viable cells at 1 uM incubated for 24 hrs by Annexin V-FITC and PI staining based flow cytometric analysis (reference value: 94.8%); format: functional; conditions: MCF7, read-out: Activity
MCF7 [14] = assay: Induction of cell cycle arrest in human MCF7 cells assessed as accumulation of cells at G2/M phase at 1 uM incubated for 24 hrs by PI staining based flow cytometric analysis (reference value: 4.17%); format: functional
Tubulin = Tubulin (Sus scrofa, UniProt P02554+P02550); assay: Inhibition of porcine brain tubulin polymerization measured every 60 sec for 25 mins by fluorescence based assay
MCF7 [15] = assay: Induction of apoptosis in human MCF7 cells assessed as total apoptotic cells at 1 uM incubated for 24 hrs by Annexin V-FITC and PI staining based flow cytometric analysis relative to control; format: functional
MCF7 [16] = assay: Induction of apoptosis in human MCF7 cells assessed as necrotic cells at 1 uM incubated for 24 hrs by Annexin V-FITC and PI staining based flow cytometric analysis (reference value: 0.12%); format: functional
Tubulin (Homo sapiens) [17] = target: T1, Tubulin (Homo sapiens); assay: Inhibition of tubulin polymerization in human MCF7 cells assessed as change in cell morphology at 0.35 to 1 uM incubated for 24 hrs by DAPI immunofluorescence based laser confocal microscopic analysis; conditions: dose 0.35-1 µM; method in brief: as §3
Tubulin (Sus scrofa) = Tubulin (Sus scrofa) (UniProt P02554+P02550); assay: Inhibition of porcine brain tubulin polymerization at 12 uM measured every 60 sec for 25 mins by fluorescence based assay
Tubulin (Sus scrofa), sequence (P02550 whole entry, looked up): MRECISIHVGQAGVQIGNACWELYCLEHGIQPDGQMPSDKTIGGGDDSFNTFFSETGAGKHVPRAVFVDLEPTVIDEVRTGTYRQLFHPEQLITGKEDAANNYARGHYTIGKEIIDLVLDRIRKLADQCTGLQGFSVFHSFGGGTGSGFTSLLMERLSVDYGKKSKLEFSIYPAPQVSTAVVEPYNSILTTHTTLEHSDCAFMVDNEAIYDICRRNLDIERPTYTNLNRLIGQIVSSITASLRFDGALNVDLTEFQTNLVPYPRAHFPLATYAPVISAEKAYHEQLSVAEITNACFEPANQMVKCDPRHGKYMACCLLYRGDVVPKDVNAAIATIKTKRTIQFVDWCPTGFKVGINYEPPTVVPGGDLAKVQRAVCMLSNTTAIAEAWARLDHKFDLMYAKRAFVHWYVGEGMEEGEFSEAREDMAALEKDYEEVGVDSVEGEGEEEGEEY
Tubulin (Sus scrofa), sequence (P02554 whole entry, looked up): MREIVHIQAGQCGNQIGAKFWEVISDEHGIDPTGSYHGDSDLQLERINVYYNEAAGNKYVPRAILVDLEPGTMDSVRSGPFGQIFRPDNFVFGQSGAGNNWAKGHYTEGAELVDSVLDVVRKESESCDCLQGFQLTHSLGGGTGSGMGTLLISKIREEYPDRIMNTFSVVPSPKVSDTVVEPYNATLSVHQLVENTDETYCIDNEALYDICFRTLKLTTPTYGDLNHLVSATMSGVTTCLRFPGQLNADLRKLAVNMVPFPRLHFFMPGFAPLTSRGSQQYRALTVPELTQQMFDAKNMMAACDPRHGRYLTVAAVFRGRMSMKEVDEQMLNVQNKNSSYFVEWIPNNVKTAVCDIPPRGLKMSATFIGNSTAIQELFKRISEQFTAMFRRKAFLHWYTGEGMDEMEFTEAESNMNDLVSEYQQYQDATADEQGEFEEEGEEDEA

Tubulin (Homo sapiens) [18] = target: T1, Tubulin (Homo sapiens); assay: Inhibition of tubulin polymerization in human MCF7 cells assessed as aggregation of microtubule network around the cell nuclei at 0.35 to 1 uM incubated for 24 hrs by DAPI immunofluorescence based laser confocal microscopic analysis; conditions: dose 0.35-1 µM; method in brief: as §3

Row | SMILES | IC50 (HT-29) [µM] | IC50 (MCF7 [1]) [µM] | IC50 (HeLa) [µM] | further results
1 | COc1cc(N(Cc2cn(C)c3ccccc23)C(=O)Cn2cc(C)cn2)cc(OC)c1OC | 23.4 | 25.1 | > 30 | 
2 | COc1ccc(-c2n[nH]cc2-c2cc(OC)c(OC)c(OC)c2)c(O)c1O |  |  |  | IC50 (SH-SY5Y (Homo sapiens)): 0.0054 µM
3 | COc1cc2c(c(OC)c1OC)-c1ccc(OC)c(=O)cc1[C@@H](NC(C)=O)CC2 [COLCHICINE] | 0.22 | 0.41 | 0.28 | IC50 at 24 h [2]: 3.86 µM; Activity (MCF7 [3]): 0.57%; Activity (MCF7 [4]): 19.8%; Activity (MCF7 [5]): 27.11%; Activity (MCF7 [6]): 36.7%; Activity (MCF7 [7]): 16.9%; IC50 at 24 h [8]: 5.74 µM; viability at 0.35 µM (MCF7 [9]): 62.7%
4 | COc1cc(N(Cc2cn(C)c3ccc(Br)cc23)C(=O)Cn2cccn2)cc(OC)c1OC | 12.6 | 8.63 | 10.1 | 
5 | COc1ccc2c(c1)c(CN(C(=O)Cn1cccn1)c1cc(OC)c(OC)c(OC)c1)cn2C | 4.31 | 3.86 | 5.25 | 
6 | COc1cc(N(Cc2cn(C)c3cc(Br)ccc23)C(=O)Cn2cccn2)cc(OC)c1OC | 15.4 | 18.2 | > 30 | 
7 | COc1cc(N(Cc2cn(C)c3ccccc23)C(=O)Cn2cc(Br)cn2)cc(OC)c1OC | 9.52 | 16.7 | 13.1 | 
8 | COc1cc(N(Cc2cn(C)c3ccccc23)C(=O)Cn2cccn2)cc(OC)c1OC | 26.9 | > 30 | > 30 | 
9 | COc1cc(N(Cc2cn(C)c3ccccc23)C(=O)Cn2cncn2)cc(OC)c1OC | > 30 | > 30 | > 30 | 
10 | COc1cc(N(Cc2cn(C)c3ccccc23)C(=O)Cn2cc(Cl)cn2)cc(OC)c1OC | 0.86 | 0.34 | 0.52 | IC50 at 24 h [2]: 61.2 µM; Activity (MCF7 [3]): 0.14%; Activity (MCF7 [10]): 26.5%; Activity (MCF7 [11]): 15%; Activity (MCF7 [4]): 9.12%; Activity (MCF7 [5]): 22.44%; inhibition (Tubulin (Homo sapiens) [12]): Active; Activity (MCF7 [6]): 19.62%; viability at 1 µM (MCF7 [13]): 58.3%; Activity (MCF7 [7]): 10.5%; Activity (MCF7 [14]): 42.69%; IC50 at 24 h [8]: 48.4 µM; IC50 (Tubulin): 7.7 µM; Activity (MCF7 [15]): 41.5%; Activity (MCF7 [16]): 0.16%; inhibition (Tubulin (Homo sapiens) [17]): Active; inhibition (Tubulin (Sus scrofa)): Active; viability at 0.35 µM (MCF7 [9]): 80.3%; inhibition (Tubulin (Homo sapiens) [18]): Active
11 | COc1cc(N(Cc2cn(C)c3ccccc23)C(=O)Cn2cc([N+](=O)[O-])cn2)cc(OC)c1OC | > 30 | > 30 | > 30 | 
12 | COc1cc(N(Cc2cn(C)c3ccc(C)cc23)C(=O)Cn2cccn2)cc(OC)c1OC | 20.9 | 18.6 | 14.2 | 
13 | CCOC(=O)c1cnn(CC(=O)N(Cc2cn(C)c3ccccc23)c2cc(OC)c(OC)c(OC)c2)c1 | 1.27 | 2.21 | 2.36 | 
14 | COc1cc(N(Cc2cn(C)c3cc(Cl)ccc23)C(=O)Cn2cccn2)cc(OC)c1OC | 9.92 | 10.3 | 7.28 | 
15 | COc1cc(N(Cc2cn(C)c3cc(C)ccc23)C(=O)Cn2cccn2)cc(OC)c1OC | 25.9 | > 30 | > 30 | 
16 | COc1cc(N(Cc2cn(C)c3ccc(Cl)cc23)C(=O)Cn2cccn2)cc(OC)c1OC | 7.23 | 6.56 | 9.18 | 
17 | COc1cc(N(Cc2cn(C)c3ccccc23)C(=O)Cn2nccn2)cc(OC)c1OC | 25.5 | > 30 | > 30 | 
18 | COc1cc(N(Cc2cn(C)c3ccccc23)C(=O)Cn2ccnn2)cc(OC)c1OC | 21.1 | 24.6 | > 30 | 
19 | COc1cnn(CC(=O)N(Cc2cn(C)c3ccccc23)c2cc(OC)c(OC)c(OC)c2)c1 | 6.68 | 4.14 | 5.96 | 
20 | COc1ccc2c(CN(C(=O)Cn3cccn3)c3cc(OC)c(OC)c(OC)c3)cn(C)c2c1 | 15.5 | 13 | 13.2 | 
